By IC50 is commonly meant the point on the concentration scale where inhibition reaches its midpoint. A lower IC50 goes with higher potency.

Series [1] concerns Rattus norvegicus. As to the kind of experiment: Antidiabetic activity in streptozotocin induced diabetic Albino Wistar rat model assessed as blood glucose level at 36 mg/kg, po by glucose oxidase method. It is filed as functional. The method in brief: (§1)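 STZ 60 mg/kg i.p. (freshly made in 0.1 M citrate buffer pH 4.5) to overnight-fasted rats, 5% glucose to drink overnight; diabetic if blood glucose >250 mg/dL on day 3. […] Mean ± SEM, n=5; one-way ANOVA with Dunnett's t test.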

For the next series, the system named is 3T3-L1. The experiment in a line: Increase in PPARgamma gene expression in mouse 3T3L1 cells at 10 uM incubated for 24 hrs by real-time PCR method relative to untreated control. It is filed as functional. The essentials:
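3T3-L1 cells in DMEM with 10% calf serum, seeded 24 h ahead in 24-well plates, exposed to 10 µM compound 24 h at 37 °C, 5% CO2; DMSO vehicle as negative control. RNA extracted, reverse transcribed, qPCR in triplicate, repeated twice; relative PPAR-γ transcript by Ct method normalised to β-actin.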
Background: Real-time PCR tracks product formation cycle by cycle.

Series [2] is filed under the species Rattus norvegicus. The experiment in a line: Hepatoprotective effect in streptozotocin induced diabetic Albino Wistar rat model assessed as reduction in serum AST level. The class given is functional, organism-based. The method in brief: (§2)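 Serum from STZ-diabetic rats (60 mg/kg i.p.) after oral treatment in 0.25% CMC. AST and ALT measured by the Reitman–Frankel method; ALP by the Walter–Schult method with p-nitrophenyl phosphate substrate.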

For series [3], the species on record is Rattus norvegicus. The experiment in a line: Hepatoprotective effect in streptozotocin induced diabetic Albino Wistar rat model assessed as reduction in serum ALT level. The class given is functional, organism-based. The essentials:
as §2

Series [4] is filed under the species Rattus norvegicus. As to the kind of experiment: Toxicity in streptozotocin induced diabetic Albino Wistar rat model assessed as induction of portal triad inflammation measured 5 hrs post dose by haematoxylin and eosin staining based microscopy. It is filed as organism-based. The following applies: in vivo.
For series [5], the species on record is Rattus norvegicus. The experiment in a line: Toxicity in streptozotocin induced diabetic Albino Wistar rat model assessed as induction of centrizonal triad inflammation measured 5 hrs post dose by haematoxylin and eosin staining based microscopy. The class given is organism-based. As to conditions: in vivo.
Series [6] deals with Rattus norvegicus. The experiment in a line: Antidiabetic activity in streptozotocin induced diabetic Albino Wistar rat model assessed as blood glucose level dosed orally at equimolar dose of Pioglitazone by glucose oxidase method. The class given is functional. The essentials: as §1
The species named for series [7] is Rattus norvegicus. The experiment in a line: Hepatoprotective effect in streptozotocin induced diabetic Albino Wistar rat model assessed as reduction in serum ALP level. The class given is functional, organism-based. The method in brief:
as §2

The species named for series [8] is Rattus norvegicus. The experiment in a line: Toxicity in streptozotocin induced diabetic Albino Wistar rat model assessed as induction of sinusoidal space dilation measured 5 hrs post dose by haematoxylin and eosin staining based microscopy. The class given is organism-based. The following applies: in vivo.
Series [9] deals with Rattus norvegicus. As to the kind of experiment: Toxicity in normal Albino Wistar rat assessed as increase in body weight dosed for 15 days. The class given is organism-based. The following applies: in vivo, 360 h. The method in brief:
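Normal and STZ-diabetic Wistar rats (STZ 60 mg/kg i.p.) dosed orally daily for 15 days in 0.25% CMC suspension; body weight compared with normal and diabetic controls. Mean ± SEM, n=5; one-way ANOVA with Dunnett's t test.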

Series [10] deals with Voltage-gated inwardly rectifying potassium channel KCNH2 (Homo sapiens, UniProt Q12809). As to the kind of experiment: Inhibition of human ERG.
Chain of Voltage-gated inwardly rectifying potassium channel KCNH2 (Q12809 whole entry): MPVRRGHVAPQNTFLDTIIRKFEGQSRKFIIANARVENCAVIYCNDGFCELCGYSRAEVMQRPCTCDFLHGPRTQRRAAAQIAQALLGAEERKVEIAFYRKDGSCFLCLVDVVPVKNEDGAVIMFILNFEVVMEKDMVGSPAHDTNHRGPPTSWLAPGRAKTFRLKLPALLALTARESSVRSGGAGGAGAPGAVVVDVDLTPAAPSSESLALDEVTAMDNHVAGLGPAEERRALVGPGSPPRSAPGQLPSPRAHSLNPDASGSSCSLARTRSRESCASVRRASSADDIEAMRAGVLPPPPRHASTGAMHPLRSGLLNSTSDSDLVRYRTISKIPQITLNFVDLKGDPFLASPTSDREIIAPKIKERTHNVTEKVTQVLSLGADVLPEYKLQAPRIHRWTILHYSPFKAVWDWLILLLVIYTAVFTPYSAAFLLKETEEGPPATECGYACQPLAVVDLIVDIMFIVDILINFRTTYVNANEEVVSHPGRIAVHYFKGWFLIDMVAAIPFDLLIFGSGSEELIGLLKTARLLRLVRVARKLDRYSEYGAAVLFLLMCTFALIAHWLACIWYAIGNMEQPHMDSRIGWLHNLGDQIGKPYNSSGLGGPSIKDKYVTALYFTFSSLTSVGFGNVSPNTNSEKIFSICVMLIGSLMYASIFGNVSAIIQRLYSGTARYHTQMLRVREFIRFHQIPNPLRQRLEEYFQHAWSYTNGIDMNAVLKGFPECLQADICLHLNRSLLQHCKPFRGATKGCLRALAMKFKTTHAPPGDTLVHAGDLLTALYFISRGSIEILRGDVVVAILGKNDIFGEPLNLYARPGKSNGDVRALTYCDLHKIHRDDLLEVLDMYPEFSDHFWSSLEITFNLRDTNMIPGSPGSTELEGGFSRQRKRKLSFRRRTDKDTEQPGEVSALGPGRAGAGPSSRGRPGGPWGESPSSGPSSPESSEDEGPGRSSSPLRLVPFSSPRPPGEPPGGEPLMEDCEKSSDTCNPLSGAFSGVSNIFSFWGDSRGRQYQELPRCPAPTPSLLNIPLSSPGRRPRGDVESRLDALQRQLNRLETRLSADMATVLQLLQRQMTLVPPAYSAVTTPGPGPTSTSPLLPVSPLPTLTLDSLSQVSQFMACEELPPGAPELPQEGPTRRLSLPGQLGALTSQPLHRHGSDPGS
Series [11] is filed under the species Rattus norvegicus. As to the kind of experiment: Antidiabetic activity in streptozotocin induced diabetic Albino Wistar rat model assessed as reduction in blood glucose level by oral glucose tolerance test. It is filed as functional, organism-based. The essentials: (§3)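 STZ-diabetic rats (60 mg/kg i.p.; glucose >250 mg/dL on day 3) given compound orally as 0.25% CMC suspension, then oral glucose tolerance and insulin tolerance tests, blood glucose followed over time. Groups: normal control, normal + compound, diabetic control, treated diabetic. Mean ± SEM of five observations; one-way ANOVA, Dunnett's t test.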

Series [12] relates to Rattus norvegicus. As to the kind of experiment: Antidiabetic activity in streptozotocin induced diabetic Albino Wistar rat model assessed as reduction in blood glucose level measured 90 mins after insulin dosing by insulin tolerance test. It is filed as functional, organism-based. The essentials:
as §3

Calls of active or inactive are those of the source. No cut-off for these calls is given here.

`CN(CCOc1ccc(CC2SC(=O)NC2=O)cc1)c1ccccn1` (stereo not drawn) [ROSIGLITAZONE]: the Activity with Rattus norvegicus [1] was found to be 144.2 mg/dL. Besides, the “fold change (FC)” value in the series on 3T3-L1 is 1.
On to `COc1cc(/C=C2/SC(=O)NC2=O)ccc1OCc1nnc(-c2ccccc2)o1`, for which the outcome in the series filed under Rattus norvegicus [2], in the series listed under Rattus norvegicus [3] and in the series listed under Rattus norvegicus [7] was Active. The Activity result was “Non-toxic” in the series filed under Rattus norvegicus [4], “Non-toxic” in the series listed under Rattus norvegicus [5], 139.7 mg/dL with Rattus norvegicus [6] and “Non-toxic” in the series listed under Rattus norvegicus [8].
`CCc1ccc(CCOc2ccc(CC3SC(=O)NC3=O)cc2)nc1` (stereo not drawn) [PIOGLITAZONE]: the outcome in the series filed under Rattus norvegicus [2], in the series filed under Rattus norvegicus [3] and in the series filed under Rattus norvegicus [7] was Active. Besides, the Activity result in the series filed under Rattus norvegicus [4] is “Non-toxic”; in the series filed under Rattus norvegicus [5] it was “Toxic”; with Rattus norvegicus [1], 132 mg/dL; in the series filed under Rattus norvegicus [8], “Toxic”.
Turning to `COc1cc(/C=C2/SC(=O)NC2=O)ccc1OCc1nnc(-c2ccc(Br)cc2)o1`, the outcome in the series filed under Rattus norvegicus [2], in the series filed under Rattus norvegicus [3] and in the series filed under Rattus norvegicus [7] was Active. Besides, the Activity result is “Non-toxic” in the series listed under Rattus norvegicus [4], “Non-toxic” in the series filed under Rattus norvegicus [5], 135.2 mg/dL with Rattus norvegicus [6] and “Non-toxic” in the series listed under Rattus norvegicus [8].
For the compound `O=C1NC(=O)/C(=C\c2ccccc2OCc2nnc(-c3ccccc3)o2)S1`, the result in the series listed under Rattus norvegicus [2], in the series listed under Rattus norvegicus [3] and in the series filed under Rattus norvegicus [7] was Active. Also, the Activity entry is “Non-toxic” in the series listed under Rattus norvegicus [4], “Non-toxic” in the series listed under Rattus norvegicus [5], 139.6 mg/dL in the series with Rattus norvegicus [6] and “Non-toxic” in the series filed under Rattus norvegicus [8]. Further, in the series on 3T3-L1, the “fold change (FC)” value was found to be 2.1.
As to `O=C1NC(=O)/C(=C\c2ccccc2OCc2nnc(COc3ccc(Cl)cc3Cl)o2)S1`, the outcome in the series listed under Rattus norvegicus [2], in the series listed under Rattus norvegicus [3], in the series listed under Rattus norvegicus [7], in the series filed under Rattus norvegicus [11] and in the series on Rattus norvegicus [12] was Active. Besides, the Activity entry in the series with Rattus norvegicus [9] is “Non-toxic”; in the series listed under Rattus norvegicus [4] it was “Non-toxic”; in the series filed under Rattus norvegicus [5], “Non-toxic”; with Rattus norvegicus [6], 134 mg/dL; in the series listed under Rattus norvegicus [8] it was “Non-toxic”. The IC50 in series [10] was determined as 29 µM. Moreover, the “fold change (FC)” value in the series on 3T3-L1 is reported as 2.

The values above are taken from ChEMBL document CHEMBL3351839, “Design, synthesis, in silico molecular docking and biological evaluation of novel oxadiazole based thiazolidine-2,4-diones bis-heterocycles as PPAR-γ agonists” (Eur J Med Chem, 2014).
